# Screening results as filed in PubChem.
# An excerpt weighted towards active compounds, which were near 2.3% of everything screened.
# b-catenin transl – modulators of beta-catenin nuclear translocation, primary screen, imaging, HeLa cells, immunofluorescence, high-content | nuclear translocation activity, % at 5 µM | AID 1665, 2009 | 190,000 compounds, 0.3% hits;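 active = nuclear translocation activity above 50% at 5 µM, with a well cell count of 50 or more; inconclusive = wells under 50 cells across six images, flagged as toxic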;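 note: per-cell ratio of nuclear to cytoplasmic median beta-catenin stain intensity; plate controls were DMSO negative control for no effect and GSK-3 inhibitor IX positive control for full effect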
#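 Signal – beta-catenin immunofluorescence imaging with DAPI · Test system – human HeLa cell line · Dosing – 5 µM primary single dose, 0.1% DMSO, 0.02–20 µM confirmation series · Measure – % activation, nuclear-to-cytoplasmic median beta-catenin signal ratio per cell · Incubation – 24 h compound exposure at 37°C, 5% CO2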
# Insulin prom up – insulin promoter activators in MIN6 cells, imaging, high-content screening, mouse beta cells; z-score at 5 µM; MIN6 insulin promoter-GFP reporter; active compounds read high; AID 1625, 2009; 190,000 compounds, 0.3% hits;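 active = z-score above 3 at 5 µM with at least 500 cells counted in the well; inconclusive = wells under 500 cells, flagged as cytotoxic or low count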
# Dynein cargo inh – inhibitors of GR-EGFP nuclear translocation, primary screen, dynein cargo transport inhibitor project, imaging, high-content, 3617.4 mouse cells; z-score, hits read low; test concentration mostly 20 µM; stimulated with dexamethasone, 1 µM; active compounds read low; AID 1381, 2008; 220,000 compounds, 0.47% hits;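 active = plate z-score of nuclear minus cytoplasmic receptor signal below a set negative limit, without overly bright fluorescence or cell loss, cut at about -3.5 in these data, passing the limit was not always enough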;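 note: z-score of nuclear minus cytoplasmic ring GR-EGFP intensity difference per well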
#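 medium = tetracycline-free induction medium containing charcoal-stripped FBS | also added = 1.0 µM final dexamethasone stimulus | schedule = 48 h induction, 1 h compound, 30 min dex at 37 °C | technique = fixed, Hoechst-stained cells imaged at 10x for EGFP | measure = GR-EGFP nuclear translocation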
# MT stabilizer – microtubule stabilizers in HeLa cells, primary screen, imaging, high-content imaging | HeLa tubulin immunostaining HCS, 24 h; share of cells brighter than vehicle mean+2SD | % tubulin-high responders, % at 10 µM | 200,000 compounds, 0.83% hits;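 active = plate Z-score above 3 for both tubulin-high and condensed-nucleus cell shares, with cell loss under 80%, at 10 µM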;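 note: anti alpha tubulin signal scored within the nucleus-defined area of each cell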
# Autophagy HCS – autophagy modulators in MEF cells, primary screen, imaging, high-content, MEF GFP-LC3 | MEF GFP-LC3 puncta imaging; test concentration mostly 10 µM | calls only at 10 µM (by protocol) | 190,000 compounds, 0.98% hits | AID 463193, 2010;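 active = percentage of spot-positive cells more than 3 SD above its plate mean, without a fluorescence outlier flag or 80% toxicity; inconclusive = no clear call, values can overlap the other calls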;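 note: spot-positive cell cutoff set from DMSO-treated cells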
# Dynein inh conf – dynein cargo transport inhibitors, GR-EGFP translocation, confirmation, imaging, high-content imaging, GR-EGFP cells; shares compounds with Dynein cargo inh; 3617.4 GR-EGFP nuclear translocation imaging, dexamethasone-induced; calls only at 20 µM; 1,000 compounds, 69% hits; AID 463116, 2010;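 active = inhibition of receptor movement into the nucleus at or above a set limit in both runs, with normal cell brightness and cell count; inconclusive = limit reached in only one run, brightness and count normal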;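 note: dexamethasone at 1 µM final in well for 30 min; nuclear minus cytoplasmic GR-EGFP mean intensity difference in channel 2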
# An asterisk follows results filed as active; i = inactive; ? = inconclusive; . = no result shown; + = active, no number.
SMILES,b-catenin transl,Insulin prom up,Dynein cargo inh,MT stabilizer,Autophagy HCS,Dynein inh conf
CC(C)OCCCNC(=O)Nc1cccc2ccccc12,-2.4,0.07,-0.32,1.6,i,.
O=C(CN1CCc2ccccc2C1)Nc1cccc(S(=O)(=O)N2CCCC2)c1,-2.4,0.26,-1.25,8.0,i,.
CCCC(=O)N1CCN(c2ccc(NC(=O)c3ccc([N+](=O)[O-])o3)cc2Cl)CC1,-1.6,0.26,-4.73*,3.6,+,+
NS(=O)(=O)c1ccc(CCNC(=O)c2cc(-c3cc(Cl)ccc3O)n[nH]2)cc1,-3.2,0.26,0.149,.,.,.
Cc1nonc1C1CCCN1Cc1cn[nH]c1-c1ccc(-c2ccccc2)cc1 (centres undefined),1.6,1.25,-0.935,2.3,i,.
CCCCN(C(C)=O)c1c(N)n(CCC)c(=O)n(CC(=O)Nc2cc(Cl)cc(Cl)c2)c1=O,-0.4,-0.74,0.383,0.0,i,.
COc1cc(NC(=S)N2CCc3ccccc3C2)cc(OC)c1,-1.7,-0.31,-0.506,3.5,i,.
O=C(CS(=O)c1ccc(C(F)(F)F)cc1[N+](=O)[O-])Oc1ccccc1 (centres undefined),.,.,-3.9*,3.1,i,+
Cc1ccc(SCCC(=O)OCC(=O)NCC2CCCCC2)cc1,1.0,-0.12,-0.277,3.9,i,.
COc1ccc(NC(=O)c2sc3nc(Cc4ccccc4)cc(C(F)(F)F)c3c2N)cc1OC,-1.4,-0.33,1.33,i,i,.
COc1ccccc1CNCc1cccc(Oc2ccccc2)c1,-0.7,-0.17,0.589,4.0,i,.
CCOC(=O)c1c(-c2ccc(C)o2)csc1NC(=O)CN1CCCCC1,-0.5,0.03,-4.61*,3.1,i,i
O=C(/C=C/C=C/c1ccccc1)c1ccco1,-1.4,-0.03,-4.33*,.,.,i
CC(NCC(O)COCCC12CC3CC(CC(C3)C1)C2)c1ccccc1 (centres undefined),6.5,-1.29,-5.18*,60.9,i,i
O=C1C(Cl)=C(NS(=O)(=O)c2ccc([N+](=O)[O-])cc2)C(=O)c2ccccc21,0.1,0.63,-3.88*,.,.,+
CCOC(=O)C1=C(Cc2ccc(OC)cc2)C(=O)c2ccccc2C1=O,2.2,1.23,-6.07,44.7*,i,+
COCc1[nH]c(=S)[nH]c(=O)c1C,0.1,0.28,-0.517,.,.,.
Cc1ccccc1-c1oc(C)c(C)[n+]1[O-],-1.1,-0.12,-0.0536,.,i,.
Cc1ccc(NC(=O)CN(C)C(=O)Cn2ncc(Cl)c(Cl)c2=O)cc1,-1.3,?,-6.33*,4.7,i,+
OC(CNCCc1ccc(Cl)cc1)COc1ccc2ccccc2c1 (centres undefined),0.0,-0.15,-8.18*,6.6,i,i
COc1ccc(CNC(=O)/C=C/c2ccccc2[N+](=O)[O-])cc1,5.9,-0.29,-0.296,1.8,i,.
Cc1ccc2nc(Cl)c3cc(C(=O)N(CCN(C)C)Cc4ccco4)sc3c2c1,?,-1.28,-3.52*,3.0,i,i
O=C(NC(=S)Nc1ccc(-c2ccc(CO)o2)cc1)c1cccs1,-2.5,0.69,-6.62*,2.0,i,i
COc1cc(/C=N/NC(=O)c2csc3c2CCCC3)cc(OC)c1O,-1.8,-0.13,-0.42,2.9,i,.
O=Cc1ccc(-c2cc(Cl)ccc2Cl)[nH]1,-4.8,0.87,1.82,3.8,i,.
SMILES,b-catenin transl,Insulin prom up,Dynein cargo inh,MT stabilizer,Autophagy HCS,Dynein inh conf
CCOC(=O)c1c(C)oc2c1c(C(c1ccncc1)N1CCOCC1)c(O)c1ccccc12 (centres undefined),.,.,-3.54*,5.2,i,i
CCCN(CCC)C(=O)C1CC(=O)OC12CCCCC2 (centres undefined),0.1,0.48,-0.408,6.0,i,.
CN(C)CC(C(=O)c1ccccc1)c1ccccc1 (centres undefined),.,-0.68,-3.72*,8.8,i,+
CC(C)N1CCC(N2CCN(C3CCCCCC3)CC2CCO)CC1 (centres undefined),-3.1,0.25,0.943,5.5,i,.
COc1ccccc1NC(=O)C(=O)N(c1cccnc1)C(C(=O)NC(C)(C)C)c1ccccc1F (centres undefined),0.4,0.26,-0.338,1.5,i,.
O=C(CN(c1cccc(C(F)(F)F)c1)S(=O)(=O)c1ccc(Cl)c([N+](=O)[O-])c1)NCc1ccccc1,-1.2,-0.18,-5.54*,2.5,i,+
Cn1c(=O)oc2cc(S(=O)(=O)Nc3ccc4c(c3)OCCO4)ccc21,-3.2,1.65,-4.32,3.7,i,i
Cc1ccc(NC(=S)N(CCCN2CCN(C)CC2)Cc2cccs2)cc1,-3.0,-0.22,-1.03,1.9,i,.
O=C(Cn1ncc(Cl)c(Cl)c1=O)c1ccc(Cl)cc1,-1.3,.,-3.99*,1.7,i,i
Cc1cccc(C)c1NC(=S)N(Cc1ccccc1)Cc1cccs1,-0.6,-0.98,-0.377,1.7,i,.
COc1ccc(/C=C\c2nc(=O)c3ccccc3o2)cc1,20.8,-1.16,-3.59*,2.7,i,+
CC(C)C(=O)N1CCN(c2ccc(NC(=O)c3ccc([N+](=O)[O-])o3)cc2Cl)CC1,7.4,0.26,-4.23*,52.5*,i,+
CCOc1ccc(OCC)c(NC(=O)CN2CCN(c3cccc(C)c3)CC2)c1,0.2,.,2.66,3.5,i,.
O=C1CN(C(=O)Cn2ncc(Cl)c(Cl)c2=O)c2ccccc2N1,-7.0,-2.35,-6.8*,4.2,i,+
Cc1ccc(/C=[N+](\[O-])c2ccc(N(C)C)cc2)c2nsnc12,0.0,.,-2.13,7.4,i,.
O=C(Nc1ccccc1)C1=C(O)CC(c2ccoc2)CC1=Nc1ccccc1 (centres undefined),0.2,-0.42,-4.18*,4.5,i,i
CS(=O)(=O)c1cc([N+](=O)[O-])c(Sc2nc3ccccc3[nH]2)c([N+](=O)[O-])c1,1.3,.,-3.58*,3.0,i,+
CS(=O)(=O)N1N=C(c2ccco2)CC1c1ccccc1 (centres undefined),-0.4,0.04,-0.198,2.4,i,.
COc1ccccc1-c1cc(C(=O)N/N=C\c2cnn(C)c2C)c2ccccc2n1,0.4,0.66,-0.411,2.0,i,.
Cc1ccc(/C=C/C(=O)Nc2ccc(Oc3ccccc3)cc2)o1,1.9,-0.09,-3.61*,4.0,i,i
CCOC(=O)CC1C(=O)NCCN1c1nc2ccc(C)cn2c(=O)c1/C=C1\SC(=S)N(C(C)CC)C1=O (centres undefined),6.3,.,-3.65,.,.,+
Cc1ccc2nc(/C(C#N)=C\c3ccc(Oc4ccc(C(F)(F)F)cc4[N+](=O)[O-])cc3)[nH]c2c1,4.3,-0.56,2.06,6.5,i,.
